Assay results: article PMC7089611 (Febs Letters, 2012)

Columns and labels:
[1] = Secondary structural content by CD spectroscopy; format: physicochemical; conditions: 25 °C, protein 5 μM, 50 mM Tris–HCl pH 7.5, 150 mM NaCl, 0.1% β‐mercaptoethanol, CDSSTR
[2] = format: physicochemical; conditions: CD at 220 nm, protein 7 μM, 50 mM Tris–HCl pH 7.5, 150 mM NaCl, 0.1% β‐mercaptoethanol
[3] = system: C‐terminal domain of the HCoV‐229E N protein; assay: Sedimentation velocity analytical ultracentrifugation: self-association; format: binding; conditions: N245–389 in the absence of the C‐terminal tail peptide
Procedure, shortened: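 C-terminal His6-tagged N-protein domain (residues 245–389) was bacterially expressed (1 mM IPTG, 37 °C, 6 h) and purified on Ni–NTA. Runs were at 20 °C and 42,000 rpm, read at 280 nm every 420 s, at 50, 30 and 10 μM protein in 50 mM Tris–HCl pH 7.5, 150 mM NaCl, 0.1% β-mercaptoethanol. Data were fit to a continuous size distribution (0.1–20.0 S).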

Molecule | Disordered (random coil) content [1] [%] | Helix content [1] [%] | Sheet content [1] [%] | Turn content [1] [%] | melting temperature (Tm) [2] | S-value of dimer ([3]; 20 °C, dimer) | S-value of octamer ([3]; 20 °C, octamer) | S-value of tetramer ([3]; 20 °C, tetramer) | molecular mass corresponding to S-value, dimer ([3]; dimer) [kDa] | molecular mass corresponding to S-value, octamer ([3]; octamer) [kDa] | molecular mass corresponding to S-value, tetramer ([3]; tetramer) [kDa]
N245–382: truncated C‐terminal domain of the HCoV‐229E N protein, extended C‐terminal tail that includes residue 382 (protein, left off: His6, C-terminal, state not stated) QKPRWKRQPNDDVTSNVTQCFGPRDLDHNFGSAGVVANGVKAKGYPQFAELVPSTAAMLFDSHIVSKESGNTVVLTFTTRVTVPKDHPHLGKFLEELNAFTREMQQHPLLNPSALEFNPSQTSPATAEPVRDEVSIET | 13 | 43 | 25 | 19 | above 70 °C |  |  |  |  |  | 
N245–376: truncated C‐terminal domain of the HCoV‐229E N protein, extended C‐terminal tail that includes residue 376 (protein, left off: His6, C-terminal, state not stated) QKPRWKRQPNDDVTSNVTQCFGPRDLDHNFGSAGVVANGVKAKGYPQFAELVPSTAAMLFDSHIVSKESGNTVVLTFTTRVTVPKDHPHLGKFLEELNAFTREMQQHPLLNPSALEFNPSQTSPATAEPVRD | 15 | 47 | 22 | 16 | 36.7 °C |  |  |  |  |  | 
N245–370: truncated C‐terminal domain of the HCoV‐229E N protein, extended C‐terminal tail that includes residue 370 (protein, left off: His6, C-terminal, state not stated) QKPRWKRQPNDDVTSNVTQCFGPRDLDHNFGSAGVVANGVKAKGYPQFAELVPSTAAMLFDSHIVSKESGNTVVLTFTTRVTVPKDHPHLGKFLEELNAFTREMQQHPLLNPSALEFNPSQTSPAT | 17 | 46 | 23 | 14 | 36.2 °C |  |  |  |  |  | 
N245–389: truncated C‐terminal domain of the HCoV‐229E N protein, extended C‐terminal tail that includes residue 389 (protein, left off: His6, C-terminal, state not stated) QKPRWKRQPNDDVTSNVTQCFGPRDLDHNFGSAGVVANGVKAKGYPQFAELVPSTAAMLFDSHIVSKESGNTVVLTFTTRVTVPKDHPHLGKFLEELNAFTREMQQHPLLNPSALEFNPSQTSPATAEPVRDEVSIETDIIDEVN | 13 | 45 | 26 | 16 | above 70 °C | approximately 2.85 | ~7.75 | ~5.30 | 31 | 131 | 69
